In brackets after ≈: the same amount, converted by molar mass.
Columns and labels:
[1] = Antitumor activity against mouse EAC after 2 hrs by trypan blue exclusion assay; assay type: functional, cell-based; conditions: Ehrlich
Summary of the method: (§1)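 EAC cells aspirated from ascitic fluid of preinoculated mice (line maintained by weekly i.p. transplantation), suspended in saline at 2.5×10⁶/ml. Compounds dissolved in DMSO:saline 0.7:0.3 at 1, 0.75, 0.5, 0.25 mg/ml stocks; 0.1 ml added to 0.8 ml saline plus 0.1 ml cells. Incubation 37 °C, 2 h; non-viable cells counted by trypan blue exclusion. IC50 taken from survival-versus-concentration curve.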

[2] = Antitumor activity against mouse EAC assessed as non viable cells at 50 ug/ml after 2 hrs by trypan blue exclusion assay; assay type: functional, Ehrlich; summary of the method: as §1
[3] = Antitumor activity against mouse EAC assessed as non viable cells at 100 ug/ml after 2 hrs by trypan blue exclusion assay; assay type: functional, Ehrlich; summary of the method: as §1
[4] = Antitumor activity against mouse EAC assessed as non viable cells at 25 ug/ml after 2 hrs by trypan blue exclusion assay; assay type: functional, Ehrlich; summary of the method: as §1
[5] = Antitumor activity against mouse EAC assessed as non viable cells at 75 ug/ml after 2 hrs by trypan blue exclusion assay; assay type: functional, Ehrlich; summary of the method: as §1
Mus musculus [6] = assay: Radioprotective activity in 6 Gy gamma irradiated Swiss albino mouse assessed as change in gamma irradiation-induced blood superoxide dismutase activity at 150 mg/kg, ip administered as 3 doses in alternative days up to 7 days pretreated 30 mins before gamma-irradiation relative to control; assay type: functional; conditions: route intraperitoneal
Mus musculus [7] = assay: Radioprotective activity in 6Gy gamma irradiated Swiss albino mouse assessed as reduction in gamma irradiation-inhibited blood glutathione content at 150 mg/kg, ip administered as 3 doses in alternative days up to 7 days pretreated 30 mins before gamma-irradiation relative to control; assay type: functional; parameters: scale not given: the % may be the effect or the level left; conditions: route intraperitoneal
Mus musculus [8] = assay: Radioprotective activity in 6 Gy gamma irradiated Swiss albino mouse assessed as change blood superoxide dismutase activity at 150 mg/kg, ip administered as 3 doses in alternative days up to 7 days relative to control; assay type: functional; conditions: route intraperitoneal
Mus musculus [9] = assay: Radioprotective activity in 6Gy gamma irradiated Swiss albino mouse assessed as increase in blood glutathione content at 150 mg/kg, ip administered as 3 doses in alternative days up to 7 days relative to control; conditions: route intraperitoneal
Mus musculus [10] = assay: Radioprotective activity in 6Gy gamma irradiated Swiss albino mouse assessed as reduction in lipid peroxidation at 150 mg/kg, ip administered as 3 doses in alternative days up to 7 days relative to control; assay type: functional; parameters: scale not given: the % may be the effect or the level left; conditions: route intraperitoneal
Mus musculus [11] = assay: Radioprotective activity in 6Gy gamma irradiated Swiss albino mouse assessed as reduction in gamma irradiation-induced lipid peroxidation at 150 mg/kg, ip administered as 3 doses in alternative days up to 7 days pretreated 30 mins before gamma-irradiation relative to control; assay type: functional; parameters: scale not given: the % may be the effect or the level left; conditions: route intraperitoneal
Mus musculus [12] = assay: Radioprotective activity in 6Gy gamma irradiated Swiss albino mouse assessed as […] at 150 mg/kg, ip administered as 3 doses in alternative days up to 7 days pretreated 30 mins before gamma-irradiation relative to control; assay type: functional; conditions: route intraperitoneal
Summary of the method: (§2)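 Female Swiss albino mice (25–30 g), 10 per group. Test agent was suspended in carboxymethylcellulose and given ip every other day, 3 injections over 7 days, each 30 min before whole-body gamma irradiation (Cs-137, 6 Gy, 0.86 Gy/min). Groups were untreated, CMC, radiation-only and drug-only. Survival is the percentage of animals alive 7 days after the radiation dose.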

Mus musculus [13] = assay: Radioprotective activity in 6Gy gamma irradiated Swiss albino mouse assessed as survival at 150 mg/kg, ip administered as 3 doses in alternative days up to 7 days relative to control; assay type: functional; conditions: route intraperitoneal; summary of the method: as §2

SMILES	IC50 [1] [µg/mL]	Activity [2] [%]	Activity [3] [%]	Activity [4] [%]	Activity [5] [%]	Activity (Mus musculus [6]) [%]	Activity (Mus musculus [7]) [%]	Activity (Mus musculus [8]) [%]	Activity (Mus musculus [9]) [%]	Activity (Mus musculus [10]) [%]	Activity (Mus musculus [11]) [%]	Activity (Mus musculus [12]) [%]	Activity (Mus musculus [13]) [%]
Nn1c(=O)[nH]c2c(cnn2-c2ccccc2)c1=O	100 (≈ 411 µM)	20	50	10	30								
O=c1c2cnn(-c3ccccc3)c2ncn1Cc1ccccc1	90 (≈ 298 µM)	10	80	10	20								
Nn1cnc2c(cnn2-c2ccccc2)c1=S	> 100	10	10	10	10	-9.3	9.63	-2.04	4.95	5.33	-6.19	100	100
O=c1c2cnn(-c3ccccc3)c2nc2ocnn12	> 100	0	0	10	0								
O=c1c2cnn(-c3ccccc3)c2nc2[nH]c3ccccc3n12	> 100	0	0	10	0								
S=c1nc2c3cnn(-c4ccccc4)c3ncn2[nH]1	> 100	10	30	10	10								
O=C1/C(=C/c2ccccc2)N=C(c2ccccc2)N1n1cnc2c(cnn2-c2ccccc2)c1=O	> 100	0	0	10	0								
O=c1oc2nc3c(cnn3-c3ccccc3)c(=O)n2c2ccccc12	> 100	10	30	10	30								
CSC(=NS(=O)(=O)c1ccc(Nc2nn3c(=O)c4cnn(-c5ccccc5)c4nc3o2)cc1)SC	> 100	10	20	10	10								
COc1cccc2c1C(=O)c1c(O)c3c(c(O)c1C2=O)C[C@@](O)(C(=O)CO)C[C@@H]3O[C@H]1C[C@H](N)[C@H](O)[C@H](C)O1 [DOXORUBICIN]	52 (≈ 95.7 µM)	55	100	20	75								
